Data from ChEMBL document CHEMBL1141667, “Synthesis and antimicrobial activities of 7-O-modified genistein derivatives” (2008).
In brackets after ≈: the same amount, converted by molar mass.

How the values were obtained:
Type in all cases: functional
Bacillus subtilis = test: Antibacterial activity against Bacillus subtilis after 24 hrs by MTT assay
Outline: (§1)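 Broth microdilution MIC in MH medium. Compounds from a 50 mg/mL DMSO stock were serially diluted in medium. Inoculum was about 10⁵ cfu/mL, each concentration in triplicate, incubated at 37 °C for 24 h. MIC was read visually, then confirmed by adding PBS with 2 mg/mL MTT and incubating 4–5 h at room temperature. A compound-free medium control checked for any MTT effect on growth.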

Staphylococcus aureus = test: Antibacterial activity against Staphylococcus aureus after 24 hrs by MTT assay; outline: as §1
Pseudomonas fluorescens = test: Antibacterial activity against Pseudomonas fluorescens after 24 hrs by MTT assay; outline: as §1
Escherichia coli = test: Antibacterial activity against Escherichia coli after 24 hrs by MTT assay; outline: as §1
Trichophyton rubrum = test: Antifungal activity against Trichophyton rubrum after 48 hrs by MTT assay
Outline: (§2)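 Antifungal MIC by microdilution in RPMI-1640 medium. Compounds came from a 50 mg/mL DMSO stock and were serially diluted. Inoculum was about 10⁵ cfu/mL, with triplicate wells per concentration, incubated at 37 °C for 48 h. MIC was judged visually, followed by PBS containing 2 mg/mL MTT for 4–5 h at room temperature for the colorimetric read. A compound-free control tested MTT interference.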

Candida albicans = test: Antifungal activity against Candida albicans after 48 hrs by MTT assay; outline: as §2
Aspergillus niger = test: Antifungal activity against Aspergillus niger after 48 hrs by MTT assay; outline: as §2

Row | SMILES | MIC (Bacillus subtilis) | MIC (Staphylococcus aureus) | MIC (Pseudomonas fluorescens) | MIC (Escherichia coli) | MIC (Trichophyton rubrum) | MIC (Candida albicans) | MIC (Aspergillus niger)
1 | O=c1c(-c2ccc(O)cc2)coc2cc(OCCn3cnc4ccccc43)cc(O)c12 | > 50 µg/mL | > 50 µg/mL | > 50 µg/mL | > 50 µg/mL | > 50 µg/mL | > 50 µg/mL | > 50 µg/mL
2 | O=c1c(-c2ccc(O)cc2)coc2cc(OCCCn3ccnc3)cc(O)c12 | > 50 µg/mL | > 50 µg/mL | > 50 µg/mL | > 50 µg/mL | > 50 µg/mL | > 50 µg/mL | > 50 µg/mL
3 | NC[C@H]1O[C@H](O[C@H]2[C@H](O)[C@@H](O[C@H]3O[C@H](CO)[C@@H](O)[C@H](N)[C@H]3O)[C@H](N)C[C@@H]2N)[C@H](O)[C@@H](O)[C@@H]1O [KANAMYCIN] | 1 µg/mL (≈ 2.06 µM) | 1 µg/mL (≈ 2.06 µM) | 3.9 µg/mL (≈ 8.05 µM) | 3.9 µg/mL (≈ 8.05 µM) | – | – | –
4 | CCCN(CCC)CCCCOc1cc(O)c2c(=O)c(-c3ccc(O)cc3)coc2c1 | 19.5 µg/mL (≈ 45.8 µM) | 10.5 µg/mL (≈ 24.7 µM) | 19.5 µg/mL (≈ 45.8 µM) | > 50 µg/mL | > 50 µg/mL | > 50 µg/mL | > 50 µg/mL
5 | O=c1c(-c2ccc(O)cc2)coc2cc(OCCBr)cc(O)c12 | > 50 µg/mL | > 50 µg/mL | > 50 µg/mL | > 50 µg/mL | > 50 µg/mL | > 50 µg/mL | > 50 µg/mL
6 | CCCN(CCC)CCCOc1cc(O)c2c(=O)c(-c3ccc(O)cc3)coc2c1 | 32 µg/mL (≈ 77.8 µM) | 15.3 µg/mL (≈ 37.2 µM) | 45 µg/mL (≈ 109 µM) | > 50 µg/mL | > 50 µg/mL | > 50 µg/mL | > 50 µg/mL
7 | O=c1c(-c2ccc(O)cc2)coc2cc(OCCN3CCCC3)cc(O)c12 | > 50 µg/mL | 49.6 µg/mL (≈ 135 µM) | 28.5 µg/mL (≈ 77.6 µM) | > 50 µg/mL | > 50 µg/mL | > 50 µg/mL | 39.8 µg/mL (≈ 108 µM)
8 | CCCCN(CCCC)CCCOc1cc(O)c2c(=O)c(-c3ccc(O)cc3)coc2c1 | > 50 µg/mL | 17.1 µg/mL (≈ 38.9 µM) | 18.5 µg/mL (≈ 42.1 µM) | > 50 µg/mL | > 50 µg/mL | > 50 µg/mL | > 50 µg/mL
9 | CCCN(CCC)CCOc1cc(O)c2c(=O)c(-c3ccc(O)cc3)coc2c1 | > 50 µg/mL | 41.2 µg/mL (≈ 104 µM) | 47.5 µg/mL (≈ 120 µM) | > 50 µg/mL | > 50 µg/mL | > 50 µg/mL | > 50 µg/mL
10 | O=c1c(-c2ccc(O)cc2)coc2cc(OCCCBr)cc(O)c12 | > 50 µg/mL | > 50 µg/mL | > 50 µg/mL | > 50 µg/mL | > 50 µg/mL | > 50 µg/mL | > 50 µg/mL
11 | O=c1c(-c2ccc(O)cc2)coc2cc(OCCNCc3ccco3)cc(O)c12 | > 50 µg/mL | > 50 µg/mL | > 50 µg/mL | > 50 µg/mL | > 50 µg/mL | > 50 µg/mL | > 50 µg/mL
12 | O=c1c(-c2ccc(O)cc2)coc2cc(OCCCN3CCCC3)cc(O)c12 | 48.5 µg/mL (≈ 127 µM) | 18.5 µg/mL (≈ 48.5 µM) | 20.5 µg/mL (≈ 53.7 µM) | > 50 µg/mL | 21.5 µg/mL (≈ 56.4 µM) | 20.5 µg/mL (≈ 53.7 µM) | 23.5 µg/mL (≈ 61.6 µM)
13 | O=c1c(-c2ccc(O)cc2)coc2cc(OCCCCNCc3ccco3)cc(O)c12 | > 50 µg/mL | 35.3 µg/mL (≈ 83.8 µM) | 12 µg/mL (≈ 28.5 µM) | > 50 µg/mL | > 50 µg/mL | > 50 µg/mL | > 50 µg/mL
14 | CCCCN(CCCC)CCOc1cc(O)c2c(=O)c(-c3ccc(O)cc3)coc2c1 | 30 µg/mL (≈ 70.5 µM) | 32.8 µg/mL (≈ 77.1 µM) | 37 µg/mL (≈ 87 µM) | > 50 µg/mL | > 50 µg/mL | > 50 µg/mL | 41.6 µg/mL (≈ 97.8 µM)
15 | CN1CCN(CCCCOc2cc(O)c3c(=O)c(-c4ccc(O)cc4)coc3c2)CC1 | 30.3 µg/mL (≈ 71.4 µM) | 27.2 µg/mL (≈ 64.1 µM) | 37.4 µg/mL (≈ 88.1 µM) | > 50 µg/mL | > 50 µg/mL | > 50 µg/mL | > 50 µg/mL
16 | O=c1c(-c2ccc(O)cc2)coc2cc(OCCCCN3CCOCC3)cc(O)c12 | 35.5 µg/mL (≈ 86.3 µM) | 37.5 µg/mL (≈ 91.1 µM) | > 50 µg/mL | > 50 µg/mL | > 50 µg/mL | > 50 µg/mL | > 50 µg/mL
17 | O=c1c(-c2ccc(O)cc2)coc2cc(OCCCCn3ccnc3)cc(O)c12 | > 50 µg/mL | > 50 µg/mL | > 50 µg/mL | > 50 µg/mL | > 50 µg/mL | > 50 µg/mL | > 50 µg/mL
18 | O=c1c(-c2ccc(O)cc2)coc2cc(OCCCCn3cnc4ccccc43)cc(O)c12 | > 50 µg/mL | 21.3 µg/mL (≈ 48.1 µM) | > 50 µg/mL | > 50 µg/mL | > 50 µg/mL | > 50 µg/mL | > 50 µg/mL
